Reference: ChEMBL document CHEMBL1141142, “Application of fluorescence microscopy for investigation of cellular distribution of dinuclear platinum anticancer drugs” (J Med Chem, 2005)
pIC50: −log10 of the molar value.

Experiments:
Type in all cases: functional
[1] = Inhibitory concentration required for in vitro cytotoxic activity against human U2-OS osteosarcoma cell line (cisplatin Resistant)
Outline: (§1)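 MTT growth inhibition; U2-OS or cisplatin-resistant U2-OS/Pt monolayers in DMEM with 10% fetal calf serum, penicillin/streptomycin; (3-5) × 10³ cells/well, attached overnight; five dilutions (from 1 mg/mL stocks in water or dimethylformamide) added in quadruplicate; 72 h exposure; MTT ~120 min, DMSO dissolution, OD 590 nm; IC50 versus control read graphically.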

[2] = Inhibitory concentration required for in vitro cytotoxic activity against human U2-OS osteosarcoma cell line; outline: as §1
Homo sapiens = species: Homo sapiens; test: Relative ratio of IC50 values in both cell lines (U2-OS/Pt)/U2-OS)
Outline: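 Ratio of IC50 in U2-OS/Pt over U2-OS, both from the 72 h MTT growth-inhibition assay (quadruplicate wells, five dilutions, OD 590 nm, IC50 derived graphically).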

Row | Sequence | pIC50 [1] | pIC50 [2] | RF (Homo sapiens)
1 | CISPLATIN [listing 1 of 2 here] | 5.14 | 5.54 | –
2 | CISPLATIN [listing 2 of 2 here] | – | – | 2.5
